Here are results for ten compounds from ChEMBL document CHEMBL2062391, “Antiausterity agents from Uvaria dac and their preferential cytotoxic activity against human pancreatic cancer cell lines in a nutrient-deprived condition” (J Nat Prod, 2012).

For series [1], the system named is MIA PaCa-2. The experiment in a line: Cytotoxicity against human MIAPaCa2 cells grown in nutrient-deprived medium after 24 hrs by WST8 assay. The class given is functional. The procedure, abridged: (§1)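 Cells seeded at 2 × 10^4/well and grown 24 h in fresh DMEM or RPMI-1640 at 37 °C, 5% CO2. After a PBS wash, the medium was replaced with serially diluted samples in DMEM (nutrient-rich) or NDM. After 24 h, DMEM with 10% WST-8 solution was added. A450 was read after 3 h. Viability (%) was taken from the mean of three wells, blank-corrected against the control. PC50 is 50% kill in NDM without toxicity in DMEM.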
For orientation: Tetrazolium dyes change colour on reduction, which living cells bring about.

Series [2] concerns KLM1. The experiment in a line: (§2) Cytotoxicity against human KLM1 cells grown in nutrient-deprived medium after 24 hrs by WST8 assay. Format: functional. The essentials:
as §1

Series [3] can be described thus: as §2. The class given is functional. The essentials:
as §1

Series [4] deals with PANC-1. As to the kind of experiment: Induction of morphological changes in human PANC1 cells assessed as rounding of cells at 25 uM after 24 hrs by inverted-phase contrast microscopic analysis. The class given is functional, cell-based. The essentials:
(§3)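 Cells (1 × 10^6) were seeded in 60 mm dishes and attached over 24 h in a humidified CO2 incubator. They were washed twice with PBS and treated at 25 μM in DMEM or NDM, alongside controls. After 24 h, cells were viewed by phase-contrast on an inverted microscope with a 40× objective and photographed.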

Series [5] has as its system PANC-1. As to the kind of experiment: Induction of morphological changes in human PANC1 cells assessed as plasma membrane rupture at 25 uM after 24 hrs by inverted-phase contrast microscopic analysis. The class given is functional, cell-based. The procedure, abridged:
as §3

The subject of series [6] is PSN1. The experiment in a line: Cytotoxicity against human PSN1 cells grown in nutrient-rich medium after 24 hrs by WST8 assay. Format: cell-based. The conditions noted are these: psn1, 24 h. The procedure, abridged:
as §1

The subject of series [7] is PANC-1. As to the kind of experiment: Cytotoxicity against human PANC1 cells grown in nutrient-rich medium after 24 hrs by WST8 assay. Format: cell-based. The conditions noted are these: panc-1, 24 h. The essentials: as §1
Series [8] has as its system MIA PaCa-2. As to the kind of experiment: Cytotoxicity against human MIAPaCa2 cells grown in nutrient-rich medium after 24 hrs by WST8 assay. The class given is cell-based. The settings on record: mia paca-2, 24 h. The essentials: as §1
For series [9], the system named is PANC-1. As to the kind of experiment: Induction of morphological changes in human PANC1 cells assessed as loss of cellular content at 25 uM after 24 hrs by inverted-phase contrast microscopic analysis. Format: functional, cell-based. The procedure, abridged:
as §3

A short description of series [10]: Cytotoxicity against human KLM1 cells grown in nutrient-rich medium after 24 hrs by WST8 assay. The conditions noted are these: klm1, 24 h. Format: cell-based. The essentials:
as §1

In series [11] the test system is PANC-1. As to the kind of experiment: Cytotoxicity against human PANC1 cells grown in nutrient-deprived medium after 24 hrs by WST8 assay. Format: functional. The essentials: as §1
Series [12] has as its system PSN1. The experiment in a line: Cytotoxicity against human PSN1 cells grown in nutrient-deprived medium after 24 hrs by WST8 assay. Format: functional. The essentials: as §1

Active and inactive are the calls of the source. The rule behind the calls is not given here.

Regarding `O=C(OC[C@@]1(O)C(=O)C=C[C@H]2[C@@H]1[C@H]1C=C[C@@H]2C(=O)[C@]1(O)COC(=O)c1ccccc1)c1ccccc1`, the Activity result in series [1] was “Dose-dependent effect”; in series [2] it was “Dose-dependent effect”; in series [6], “Non-toxic”; in series [7], “Non-toxic”; in series [8], “Non-toxic”; in series [10] it was “Non-toxic”. The Activity result in series [11] and in series [12] was “Dose-dependent effect” each time. The PC50 in series [1] was found to be 17.5 µM; in [3], 32.7 µM; in series [11] it was 14.5 µM; in series [12] it was 32.6 µM. Moreover, the result in [4], in series [5] and in series [9] was Active.

Consider `COc1ccccc1COC(=O)c1ccccc1`, for which the PC50 in series [1] is 131 µM; in [3] it was over 200 µM; in series [11], 137 µM; in [12], 185 µM. In addition, the Activity entry in series [6], in [7], in series [8] and in series [10] was “Non-toxic” each time.

With `COc1cc(C[C@H]2C(=O)OC[C@@H]2Cc2ccc(OC)c(OC)c2)ccc1O` [ARCTIGENIN], the PC50 in [1] was 0.67 µM; in series [3], 1.5 µM; in series [11], 1.7 µM; in series [12] it was 1.9 µM. The Activity result in [6], in series [7], in [8] and in [10] was “Non-toxic” throughout.

As to `Nc1ccn([C@@H]2O[C@H](CO)[C@@H](O)C2(F)F)c(=O)n1` [GEMCITABINE], the PC50 in [1], in series [3], in series [11] and in series [12] was over 200 µM each time. In addition, the Activity entry in series [6], in series [7], in [8] and in [10] was “Non-toxic” throughout.

Take `C/C(=C\COC(=O)c1ccccc1)COC(=O)c1ccccc1` [UVARIDACANE A]: the PC50 in series [1] turned out to be 56.3 µM; in [3], 122 µM; in series [11], 72.3 µM; in series [12] it was 96.5 µM. For the same compound, the Activity result in series [6], in [7], in series [8] and in [10] was “Non-toxic” each time.

As for `C/C(=C\COC(=O)/C=C/c1ccccc1)COC(=O)c1ccccc1` [UVARIDACANE B], the PC50 in [1] is 57.8 µM; in series [3], over 200 µM; in series [11], 134 µM; in series [12], 143 µM. Also, the Activity result in series [6], in series [7], in series [8] and in series [10] was “Non-toxic” throughout.

As to `CC(=O)O[C@H]1C(COC(=O)c2ccccc2)=C[C@@H](O)[C@@H](O)[C@H]1OC(=O)c1ccccc1` [UVARIDACOL A], the PC50 is 192 µM in series [1], 83 µM in series [3], 102 µM in series [11] and 173 µM in series [12]. The Activity result in [6], in [7], in [8] and in series [10] was “Non-toxic” throughout.

Turning to `CO[C@@H]1C=C(COC(=O)c2ccccc2)[C@H](OC(C)=O)[C@H](OC(=O)c2ccccc2)[C@@H]1O` [UVARIDACOL B], the PC50 was 147 µM in series [1], over 200 µM in [3], 69.8 µM in series [11] and 158 µM in series [12]. Further, the Activity entry in series [6], in series [7], in series [8] and in series [10] was “Non-toxic” throughout.

Regarding `O=C(OCC1=C[C@H](O)[C@H](O)[C@@H](OC(=O)c2ccccc2)[C@@H]1O)c1ccccc1` [UVARIDACOL C], the results for the PC50 in series [1], in [11] and in series [12] were 115 µM, 72.9 µM and 152 µM, respectively. Moreover, the Activity entry in series [6], in series [7], in series [8] and in [10] was “Non-toxic” in each case.

`CC(=O)O[C@@H]1C(COC(=O)c2ccccc2)=C[C@H]2O[C@H]2[C@H]1OC(=O)c1ccccc1` [UVARIDAPOXIDE A]: the PC50 came to 100 µM in [1], 159 µM in [3], 112 µM in series [11] and 80.1 µM in series [12]. Further, the Activity result in series [6], in series [7], in series [8] and in series [10] was “Non-toxic” throughout.
